Experiments:
HCT-116 [1] = test: Growth inhibition against human HCT-116 cells incubated for 48 hrs by sulforhodamine B assay; assay type: functional
UACC-62 = test: Growth inhibition against human UACC-62 cells incubated for 48 hrs by sulforhodamine B assay; assay type: functional
OVCAR-5 [2] = test: Antiproliferative activity against human OVCAR-5 cells assessed as cell growth at 0.00001 M incubated for 48 hrs by SRB assay relative to control; assay type: functional; details: read-out: Activity
SNB-19 [3] = test: Antiproliferative activity against human SNB-19 cells assessed as cell growth at 0.0000001 M incubated for 48 hrs by SRB assay relative to control; assay type: functional; details: dose 100 nM, read-out: Activity
SNB-19 [4] = test: Antiproliferative activity against human SNB-19 cells assessed as cell growth inhibition by measuring lethal concentration incubated for 48 hrs by sulforhodamine B assay; assay type: functional; details: read-out: LC50 (the source's name)
Outline: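 NCI-60 five-dose screen (10^-4 to 10^-8 M, 10-fold dilutions; DMSO stocks). Cells in RPMI 1640 with 5% FBS and 2 mM L-glutamine, preincubated 24 h, then exposed 48 h at 37 °C, 5% CO2. Fixed with cold TCA, stained with 0.4% SRB, absorbance read at 515 nm. Time-zero plates used as reference. LC50 taken from [(Ti-Tz)/Tz]×100 […].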

RPMI-8226 = test: Growth inhibition against human RPMI-8226 cells incubated for 48 hrs by sulforhodamine B assay; assay type: functional
TK-10 = test: Antiproliferative activity against human TK-10 cells assessed as cell growth at 0.00000001 M incubated for 48 hrs by SRB assay relative to control; assay type: functional; details: dose 10 nM, read-out: Activity
OVCAR-5 [5] = test: Antiproliferative activity against human OVCAR-5 cells assessed as cell growth at 0.0001 M incubated for 48 hrs by SRB assay relative to control; assay type: functional; details: read-out: Activity
HCT-15 [6] = test: Antiproliferative activity against human HCT-15 cells assessed as cell growth at 0.0000001 M incubated for 48 hrs by SRB assay relative to control; assay type: functional; details: dose 100 nM, read-out: Activity
Outline: (§1)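 NCI-60 five-dose screen (10^-4 to 10^-8 M). Cells grown in RPMI 1640 with 5% FBS and 2 mM L-glutamine, plated at 5,000-40,000 cells/well and preincubated 24 h. Drug given from DMSO stock, then 48 h at 37 °C, 5% CO2. For adherent lines, cells fixed with cold TCA, SRB-stained and read at 515 nm. Percent growth taken against time-zero and untreated control.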

HCT-15 [7] = test: Growth inhibition against human HCT-15 cells incubated for 48 hrs by sulforhodamine B assay; assay type: functional
COLO 205 = test: Antiproliferative activity against human COLO 205 cells assessed as cell growth at 0.000001 M incubated for 48 hrs by SRB assay relative to control; assay type: functional; details: read-out: Activity
Outline: (§2)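 NCI-60 five-dose screen over 10^-4–10^-8 M (10-fold dilutions). Cells grown in RPMI 1640 with 5% FBS and 2 mM L-glutamine, seeded at 5,000–40,000 cells/well and preincubated 24 h. Drug from DMSO stock, 48 h at 37 °C, 5% CO2. Adherent cells TCA-fixed and stained with 0.4% SRB; A515 read. Percent growth = (Ti−Tz)/(C−Tz)×100, or (Ti−Tz)/Tz×100 when Ti<Tz.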

HOP-92 = test: Antiproliferative activity against human HOP-92 cells assessed as cell growth inhibition by measuring lethal concentration incubated for 48 hrs by sulforhodamine B assay; assay type: functional; details: read-out: LC50 (the source's name)
SNB-19 [8] = test: Antiproliferative activity against human SNB-19 cells assessed as cell growth at 0.0001 M incubated for 48 hrs by SRB assay relative to control; assay type: functional; details: read-out: Activity
UACC-257 = test: Antiproliferative activity against human UACC-257 cells assessed as cell growth at 0.00000001 M incubated for 48 hrs by SRB assay relative to control; assay type: functional; details: dose 10 nM, read-out: Activity
SK-MEL-2 = test: Antiproliferative activity against human SK-MEL-2 cells assessed as cell growth inhibition by measuring lethal concentration incubated for 48 hrs by sulforhodamine B assay; assay type: functional; details: read-out: LC50 (the source's name)
CCRF-CEM [9] = test: Antiproliferative activity against human CCRF-CEM cells assessed as cell growth at 0.000001 M incubated for 48 hrs by SRB assay relative to control; assay type: functional; details: read-out: Activity; outline: as §2
BT-549 = test: Antiproliferative activity against human BT-549 cells assessed as cell growth at 0.000001 M incubated for 48 hrs by SRB assay relative to control; assay type: functional; details: read-out: Activity; outline: as §2
U-251 = test: Antiproliferative activity against human U-251 cells assessed as cell growth at 0.00000001 M incubated for 48 hrs by SRB assay relative to control; assay type: functional; details: dose 10 nM, read-out: Activity
A498 [10] = test: Antiproliferative activity against human A498 cells assessed as cell growth inhibition by measuring lethal concentration incubated for 48 hrs by sulforhodamine B assay; assay type: functional; details: read-out: LC50 (the source's name)
SK-MEL-28 = test: Antiproliferative activity against human SK-MEL-28 cells assessed as cell growth at 0.0001 M incubated for 48 hrs by SRB assay relative to control; assay type: functional; details: read-out: Activity
MDA-MB-435 [11] = test: Antiproliferative activity against human MDA-MB-435 cells assessed as cell growth at 0.000001 M incubated for 48 hrs by SRB assay relative to control; assay type: functional; details: read-out: Activity
HCT-116 [12] = test: Antiproliferative activity against human HCT-116 cells assessed as cell growth at 0.0001 M incubated for 48 hrs by SRB assay relative to control; assay type: functional; details: read-out: Activity; outline: as §1
EKVX = test: Antiproliferative activity against human EKVX cells assessed as cell growth at 0.0000001 M incubated for 48 hrs by SRB assay relative to control; assay type: functional; details: dose 100 nM, read-out: Activity; outline: as §1
IGROV-1 [13] = test: Growth inhibition against human IGROV-1 cells assessed as total growth inhibitory concentration incubated for 48 hrs by sulforhodamine B assay; assay type: functional
CCRF-CEM [14] = test: Antiproliferative activity against human CCRF-CEM cells assessed as cell growth inhibition by measuring lethal concentration incubated for 48 hrs by sulforhodamine B assay; assay type: functional; details: read-out: LC50 (the source's name)
M14 = test: Antiproliferative activity against human M14 cells assessed as cell growth at 0.0000001 M incubated for 48 hrs by SRB assay relative to control; assay type: functional; details: dose 100 nM, read-out: Activity
IGROV-1 [15] = test: Antiproliferative activity against human IGROV-1 cells assessed as cell growth at 0.00001 M incubated for 48 hrs by SRB assay relative to control; assay type: functional; details: read-out: Activity
A498 [16] = test: Growth inhibition against human A498 cells incubated for 48 hrs by sulforhodamine B assay; assay type: functional
Malme-3M = test: Antiproliferative activity against human Malme-3M cells assessed as cell growth at 0.00001 M incubated for 48 hrs by SRB assay relative to control; assay type: functional; details: read-out: Activity
NCI-H522 = test: Growth inhibition against human NCI-H522 cells assessed as total growth inhibitory concentration incubated for 48 hrs by sulforhodamine B assay; assay type: functional
Calf thymus DNA = test: Displacement of ethidium bromide from calf thymus DNA assessed as Stern-Volmer quenching constant upto 85 uM by fluorescence based spectroscopic analysis; assay type: nucleic-acid assay; details: Bos taurus
MDA-MB-435 [17] = test: Antiproliferative activity against human MDA-MB-435 cells assessed as cell growth at 0.00001 M incubated for 48 hrs by SRB assay relative to control; assay type: functional; details: read-out: Activity
RXF 393 = test: Antiproliferative activity against human RXF 393 cells assessed as cell growth at 0.00000001 M incubated for 48 hrs by SRB assay relative to control; assay type: functional; details: dose 10 nM, read-out: Activity

| SMILES | GI50 (HCT-116 [1]) [nM] | GI50 (UACC-62) [nM] | growth at 10 µM (OVCAR-5 [2]) [%] | growth at 0.1 µM (SNB-19 [3]) [%] | CC50 (SNB-19 [4]) [nM] | GI50 (RPMI-8226) [nM] | growth at 0.01 µM (TK-10) [%] | growth at 100 µM (OVCAR-5 [5]) [%] | growth at 0.1 µM (HCT-15 [6]) [%] | GI50 (HCT-15 [7]) [nM] | growth at 1 µM (COLO 205) [%] | CC50 (HOP-92) [nM] | growth at 100 µM (SNB-19 [8]) [%] | growth at 0.01 µM (UACC-257) [%] | CC50 (SK-MEL-2) [nM] | growth at 1 µM (CCRF-CEM [9]) [%] | growth at 1 µM (BT-549) [%] | growth at 0.01 µM (U-251) [%] | CC50 (A498 [10]) [nM] | growth at 100 µM (SK-MEL-28) [%] | other results |
| --- | --- | --- | --- | --- | --- | --- | --- | --- | --- | --- | --- | --- | --- | --- | --- | --- | --- | --- | --- | --- | --- |
| COc1ccc(-c2cn3ccnc3c(-c3ccc4ncn(C5CCCCC5)c4c3)n2)cc1 | 399 | 434 | 31 | 108 | > 100000 | 2960 | 88 | 56 | 99 | 722 | 76 | > 100000 | 15 | 100 | > 100000 | 59 | 26 | 102 | > 100000 | 36 | growth at 1 µM (MDA-MB-435 [11]): 7%; growth at 100 µM (HCT-116 [12]): -29%; growth at 0.1 µM (EKVX): 89%; TGI (IGROV-1 [13]): > 100000 nM; CC50 (CCRF-CEM [14]): > 100000 nM; growth at 0.1 µM (M14): 95%; growth at 10 µM (IGROV-1 [15]): 19%; GI50 (A498 [16]): 742 nM; growth at 10 µM (Malme-3M): 51%; TGI (NCI-H522): 6150 nM; KSV (Calf thymus DNA): 0.82 10^4/M; growth at 10 µM (MDA-MB-435 [17]): 6%; growth at 0.01 µM (RXF 393): 102% |
| c1ccc(Cn2cnc3ccc(-c4nc(-c5ccc6c(c5)ncn6C5CCCCC5)cn5ccnc45)cc32)cc1 | 1070 | 1980 | -3 | 103 | > 100000 | 1150 | 84 | 21 | 96 | 1570 | 92 | 5500 | 32 | 101 | > 100000 | 72 | 62 | 98 | 6850 | 13 | growth at 1 µM (MDA-MB-435 [11]): 92%; growth at 100 µM (HCT-116 [12]): -33%; growth at 0.1 µM (EKVX): 91%; TGI (IGROV-1 [13]): > 100000 nM; CC50 (CCRF-CEM [14]): > 100000 nM; growth at 0.1 µM (M14): 91%; growth at 10 µM (IGROV-1 [15]): 3%; GI50 (A498 [16]): 1860 nM; growth at 10 µM (Malme-3M): -10%; TGI (NCI-H522): 5090 nM; KSV (Calf thymus DNA): 0.74 10^4/M; growth at 10 µM (MDA-MB-435 [17]): -32%; growth at 0.01 µM (RXF 393): 101% |
